Assay results reported in ChEMBL document CHEMBL2034978, “Synthesis and evaluation of curcumin-related compounds for anticancer activity” (Eur J Med Chem, 2012).
The source made the active and inactive calls. The calls are words filed in the database; no cut-off is given here.

Key:
PANC-1 [1] = experiment: Cytotoxicity against human PANC1 cells after 72 hrs by MTT assay; assay type: functional, cell-based; settings: PANC-1, 72 h
Summary of the method: (§1)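 Seeded at 0.2 × 10⁵ cells/ml, grown 24 h, then exposed 72 h to a range of concentrations (upper limit 30). MTT read-out: formazan dissolved in DMSO, absorbance at 540 nm, growth expressed as percent of DMSO-treated cells.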

PC-3 [2] = experiment: Cytotoxicity against human PC3 cells after 72 hrs by MTT assay; assay type: functional, cell-based; settings: PC-3, 72 h; summary of the method: as §1
HT-29 [3] = experiment: Cytotoxicity against human HT-29 cells after 72 hrs by MTT assay; assay type: functional, cell-based; settings: HT-29, 72 h; summary of the method: as §1
PANC-1 [4] = experiment: Ratio of curcumin IC50 to compound IC50 for human PANC1 cells; assay type: functional
Summary of the method: (§2)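 Curcumin served as positive control in each incubation, with its growth-inhibition data averaged across experiments.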

HT-29 [5] = experiment: Ratio of curcumin IC50 to compound IC50 for human HT-29 cells; assay type: functional; summary of the method: as §2
PC-3 [6] = experiment: Ratio of curcumin IC50 to compound IC50 for human PC3 cells; assay type: functional; summary of the method: as §2
PC-3 [7] = experiment: Induction of apoptosis in human PC3 cells at <1 uM after 96 hrs by morphology analysis; assay type: functional, cell-based
[8] = biological target: Mitogen-activated protein kinase; ERK1/ERK2 (Homo sapiens) (UniProt P27361+P28482); experiment: Inhibition of ERK1/2 phosphorylation in human PC3 cells at 0.5 uM after 24 hrs by Western blotting relative to beta-actin; assay type: cell-based; settings: PC-3
Mitogen-activated protein kinase; ERK1/ERK2 (Homo sapiens), sequence (P27361 whole entry, looked up): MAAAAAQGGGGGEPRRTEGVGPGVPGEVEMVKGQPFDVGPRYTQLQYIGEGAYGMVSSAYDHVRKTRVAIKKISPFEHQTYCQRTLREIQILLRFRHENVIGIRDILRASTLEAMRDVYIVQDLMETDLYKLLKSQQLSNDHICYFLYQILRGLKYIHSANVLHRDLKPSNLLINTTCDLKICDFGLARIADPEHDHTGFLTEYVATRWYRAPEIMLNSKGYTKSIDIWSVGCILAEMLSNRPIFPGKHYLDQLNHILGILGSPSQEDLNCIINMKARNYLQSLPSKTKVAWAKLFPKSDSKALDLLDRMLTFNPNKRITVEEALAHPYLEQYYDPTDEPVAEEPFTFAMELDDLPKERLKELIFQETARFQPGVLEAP
Mitogen-activated protein kinase; ERK1/ERK2 (Homo sapiens), sequence (P28482 whole entry, looked up): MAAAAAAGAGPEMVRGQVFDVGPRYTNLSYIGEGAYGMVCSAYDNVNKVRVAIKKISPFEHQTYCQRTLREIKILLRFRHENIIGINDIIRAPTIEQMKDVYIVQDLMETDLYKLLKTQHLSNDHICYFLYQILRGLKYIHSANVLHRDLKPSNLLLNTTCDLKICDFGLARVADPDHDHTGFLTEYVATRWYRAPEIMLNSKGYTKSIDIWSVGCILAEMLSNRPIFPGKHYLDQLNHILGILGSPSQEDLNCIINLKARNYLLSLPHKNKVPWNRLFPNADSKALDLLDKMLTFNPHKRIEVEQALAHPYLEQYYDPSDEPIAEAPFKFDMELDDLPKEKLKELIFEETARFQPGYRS
Summary of the method: (§3)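 PC-3 cells were seeded at 1 × 10⁵ cells/ml in 100 mm dishes, grown 24 h, then treated 24 h. Cells were lysed in Tris-HCl pH 7.4 buffer containing NaF, pyrophosphate, orthovanadate and Triton X-100, and lysates cleared at 12,000×g. Blots on PVDF were probed with anti-phospho-Akt or anti-phospho-Erk1/2, detected by ECL, quantified by optical density and normalized to β-actin.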

PC-3 [9] = experiment: Inhibition of Akt phosphorylation in human PC3 cells at 0.5 uM after 24 hrs by Western blotting relative to beta-actin; assay type: cell-based; summary of the method: as §3

O=C1/C(=C/c2ccsc2)CCC/C1=C\c1ccsc1
IC50 (PANC-1 [1]): 17.4 µM
IC50 (PC-3 [2]): 14.6 µM
IC50 (HT-29 [3]): 17.3 µM

O=C1/C(=C/c2cccnc2)COC/C1=C\c1cccnc1
IC50 (PANC-1 [1]): 0.98 µM
IC50 (PC-3 [2]): 2.21 µM
IC50 (HT-29 [3]): 1.81 µM

COc1ccc(/C=C2\COC/C(=C\c3ccc(OC)c(OC)c3OC)C2=O)c(OC)c1OC
IC50 (PANC-1 [1]): 2.67 µM
IC50 (PC-3 [2]): 2.74 µM
IC50 (HT-29 [3]): 2.45 µM

O=C1/C(=C/c2ccsc2)CSC/C1=C\c1ccsc1
IC50 (PANC-1 [1]): 7.49 µM
IC50 (PC-3 [2]): 4.13 µM
IC50 (HT-29 [3]): 6.75 µM

O=C1/C(=C/c2ccncc2)CSC/C1=C\c1ccncc1
IC50 (PANC-1 [1]): 1.14 µM
IC50 (PC-3 [2]): 0.7 µM
IC50 (HT-29 [3]): 1.29 µM

O=C1C(=Cc2ccc(O)cc2)CSCC1=Cc1ccc(O)cc1
IC50 (PANC-1 [1]): 12 µM
IC50 (PC-3 [2]): 8.23 µM
IC50 (HT-29 [3]): 4.27 µM

O=C(/C=C/c1ccc(Cl)cc1)/C=C/c1ccc(Cl)cc1
IC50 (PANC-1 [1]): 14.1 µM
IC50 (PC-3 [2]): 16.7 µM
IC50 (HT-29 [3]): 10.9 µM

O=C1/C(=C/c2ccc(Cl)cc2)CNC/C1=C\c1ccc(Cl)cc1
IC50 (PANC-1 [1]): 3.73 µM
IC50 (PC-3 [2]): 3.63 µM
IC50 (HT-29 [3]): 6.33 µM

O=C1/C(=C/c2ccc(Br)cc2)CCC/C1=C\c1ccc(Br)cc1
IC50 (PANC-1 [1]): 12.2 µM
IC50 (PC-3 [2]): 13.6 µM
IC50 (HT-29 [3]): 9.19 µM

O=C(/C=C/c1ccc(Br)cc1)/C=C/c1ccc(Br)cc1
IC50 (PANC-1 [1]): 20.8 µM
IC50 (PC-3 [2]): 23.1 µM
IC50 (HT-29 [3]): 14 µM

O=C1/C(=C/c2cccnc2)CSC/C1=C\c1cccnc1
Ratio IC50 (PANC-1 [4]): 45
IC50 (PANC-1 [1]): 0.51 µM
Ratio IC50 (HT-29 [5]): 27
Ratio IC50 (PC-3 [6]): 21
Activity (PC-3 [7]): Active
IC50 (PC-3 [2]): 0.96 µM
IC50 (HT-29 [3]): 0.79 µM
inhibition [8]: Active
inhibition (PC-3 [9]): inactive

O=C1/C(=C/c2ccc(O)cc2)CCC/C1=C\c1ccc(O)cc1
IC50 (PANC-1 [1]): 13.2 µM
IC50 (PC-3 [2]): 13.2 µM
IC50 (HT-29 [3]): 11.7 µM

O=C(/C=C/c1ccc(O)c(O)c1)/C=C/c1ccc(O)c(O)c1
IC50 (PANC-1 [1]): 13.4 µM
IC50 (PC-3 [2]): 8.99 µM
IC50 (HT-29 [3]): 9.02 µM

COc1ccc(/C=C2\CC/C(=C\c3ccc(OC)cc3)C2=O)cc1
IC50 (PANC-1 [1]): > 30 µM
IC50 (PC-3 [2]): 25.8 µM
IC50 (HT-29 [3]): 23 µM

O=C1/C(=C/c2ccc(Cl)cc2)CCC/C1=C\c1ccc(Cl)cc1
IC50 (PANC-1 [1]): 11.8 µM
IC50 (PC-3 [2]): 11.3 µM
IC50 (HT-29 [3]): 7.75 µM

O=C1/C(=C/c2ccc(O)cc2)COC/C1=C\c1ccc(O)cc1
IC50 (PANC-1 [1]): 11.1 µM
IC50 (PC-3 [2]): 7.28 µM
IC50 (HT-29 [3]): 3.86 µM

COc1cc(/C=C2\CC/C(=C\c3cc(OC)c(O)c(OC)c3)C2=O)cc(OC)c1O
IC50 (PANC-1 [1]): 9.63 µM
IC50 (PC-3 [2]): 9.98 µM
IC50 (HT-29 [3]): 7.8 µM

COc1ccc(C=C2CSCC(=Cc3ccc(OC)cc3)C2=O)cc1
IC50 (PANC-1 [1]): 10.9 µM
IC50 (PC-3 [2]): 8.46 µM
IC50 (HT-29 [3]): 7.93 µM

COc1cc(C=C2CSCC(=Cc3cc(OC)c(O)c(OC)c3)C2=O)cc(OC)c1O
IC50 (PANC-1 [1]): 2.2 µM
IC50 (PC-3 [2]): 1.13 µM
IC50 (HT-29 [3]): 1.73 µM

O=C1/C(=C/c2ccc(Br)cc2)CC/C1=C\c1ccc(Br)cc1
IC50 (PANC-1 [1]): 25.3 µM
IC50 (PC-3 [2]): > 30 µM
IC50 (HT-29 [3]): 19.9 µM

COc1ccc(/C=C/C(=O)/C=C/c2ccc(OC)c(OC)c2)cc1OC
IC50 (PANC-1 [1]): 3.39 µM
IC50 (PC-3 [2]): 2.98 µM
IC50 (HT-29 [3]): 2.17 µM

O=C(/C=C/c1ccc(O)cc1)/C=C/c1ccc(O)cc1
IC50 (PANC-1 [1]): 13.6 µM
IC50 (PC-3 [2]): 9.68 µM
IC50 (HT-29 [3]): 9.38 µM

COc1cc(/C=C2\COC/C(=C\c3cc(OC)c(O)c(OC)c3)C2=O)cc(OC)c1O
IC50 (PANC-1 [1]): 1.72 µM
IC50 (PC-3 [2]): 0.91 µM
IC50 (HT-29 [3]): 1.44 µM

O=C1/C(=C/c2cccnc2)CC/C1=C\c1cccnc1
IC50 (PANC-1 [1]): 6.22 µM
IC50 (PC-3 [2]): 6.97 µM
IC50 (HT-29 [3]): 5.54 µM

O=C1/C(=C/c2ccc(F)cc2)CNC/C1=C\c1ccc(F)cc1
IC50 (PANC-1 [1]): 3.15 µM
IC50 (PC-3 [2]): 2.87 µM
IC50 (HT-29 [3]): 3.26 µM

COc1cc(/C=C/C(=O)CC(=O)/C=C/c2ccc(O)c(OC)c2)ccc1O [CURCUMIN]
IC50 (PANC-1 [1]): 23.7 µM
Activity (PC-3 [7]): inactive
IC50 (PC-3 [2]): 19.4 µM
IC50 (HT-29 [3]): 18.7 µM
inhibition [8]: inactive
inhibition (PC-3 [9]): inactive

O=C1/C(=C/c2ccccn2)CC/C1=C\c1ccccn1
IC50 (PANC-1 [1]): 5.19 µM
IC50 (PC-3 [2]): 2.94 µM
IC50 (HT-29 [3]): 5.36 µM

O=C1/C(=C/c2cccnc2)CCC/C1=C\c1cccnc1
IC50 (PANC-1 [1]): 2.5 µM
IC50 (PC-3 [2]): 2.16 µM
IC50 (HT-29 [3]): 1.99 µM

COc1ccc(/C=C2\CCC/C(=C\c3ccc(OC)c(OC)c3)C2=O)cc1OC
IC50 (PANC-1 [1]): 4.46 µM
IC50 (PC-3 [2]): 5.2 µM
IC50 (HT-29 [3]): 4 µM

COc1cc(/C=C2\CCC/C(=C\c3ccc(O)c(OC)c3)C2=O)ccc1O [CYCLOVALONE]
IC50 (PANC-1 [1]): 4.43 µM
IC50 (PC-3 [2]): 5.89 µM
IC50 (HT-29 [3]): 3.73 µM
